Test results as given in ChEMBL document CHEMBL2417507, “Synthesis and bioevaluation of some new isoniazid derivatives” (Bioorg Med Chem, 2013).
Converted amounts (≈) assume the structure as drawn. The source made the active and inactive calls. No cut-off for these calls is given here.

Assays:
[1] = tested on: HCT-8; assay: Cell cycle arrest in human HCT8 cells assessed as accumulation at G2/M phase at 50 ug/mL after 24 hrs by propidium iodide staining-based flow cytometric analysis (reference value: 13.83%); format: ADME; conditions: hct-8, 24 h
[2] = tested on: HCT-8; assay: Cell cycle arrest in human HCT8 cells assessed as accumulation at S phase at 50 ug/mL after 24 hrs by propidium iodide staining-based flow cytometric analysis (reference value: 39.43%); format: ADME; conditions: hct-8, 24 h
[3] = Induction of apoptosis in human HCT8 cells assessed as viable cells at 50 ug/mL after 24 hrs by Annexin V-FITC and propidium iodide staining-based flow cytometric analysis (reference value: 87.7%); format: cell-based, HCT-8; conditions: read-out: Activity
[4] = tested on: HCT-8; assay: Induction of apoptosis in human HCT8 cells assessed as early apoptotic cells at 50 ug/mL after 24 hrs by Annexin V-FITC and propidium iodide staining-based flow cytometric analysis (reference value: 1.57%); format: cell-based; conditions: hct-8, 24 h
[5] = tested on: HCT-8; assay: Induction of apoptosis in human HCT8 cells assessed as late apoptotic cells at 50 ug/mL after 24 hrs by Annexin V-FITC and propidium iodide staining-based flow cytometric analysis (reference value: 2.97%); format: cell-based; conditions: hct-8, 24 h
[6] = tested on: HCT-8; assay: Induction of apoptosis in human HCT8 cells assessed as necrotic cells at 50 ug/mL after 24 hrs by Annexin V-FITC and propidium iodide staining-based flow cytometric analysis (reference value: 7.73%); format: cell-based; conditions: hct-8, 24 h
[7] = tested on: Acinetobacter baumannii; assay: Antibacterial activity against Acinetobacter baumannii 247 assessed as growth inhibition at 1 mg/mL after 24 hrs by agar-disk diffusion technique; format: functional, organism-based
In short: (§1)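 Agar-disk diffusion, adapted: plates seeded with 0.5 McFarland suspension prepared from 24 h cultures; 5 µL of a 1 mg/mL compound solution spotted onto the seeded solid medium; incubated 24 h at 37 °C. Stocks made in DMSO.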

[8] = tested on: Acinetobacter baumannii; assay: Antibacterial activity against Acinetobacter baumannii 192 assessed as growth inhibition at 1 mg/mL after 24 hrs by agar-disk diffusion technique; format: functional, organism-based; in short: as §1
[9] = tested on: Acinetobacter baumannii; assay: Antibacterial activity against Acinetobacter baumannii 135 assessed as growth inhibition at 1 mg/mL after 24 hrs by agar-disk diffusion technique; format: functional, organism-based; in short: as §1
[10] = tested on: Acinetobacter baumannii; assay: Antibacterial activity against Acinetobacter baumannii 125 assessed as growth inhibition at 1 mg/mL after 24 hrs by agar-disk diffusion technique; format: functional, organism-based; in short: as §1
[11] = tested on: Acinetobacter baumannii; assay: Antibacterial activity against Acinetobacter baumannii 122 assessed as growth inhibition at 1 mg/mL after 24 hrs by agar-disk diffusion technique; format: functional, organism-based; in short: as §1
[12] = tested on: Enterococcus faecalis; assay: Antibacterial activity against Enterococcus faecalis 2920 assessed as growth inhibition at 1 mg/mL after 24 hrs by agar-disk diffusion technique; format: functional, organism-based; in short: as §1
[13] = tested on: Pseudomonas aeruginosa; assay: Antibacterial activity against Pseudomonas aeruginosa 1144 assessed as growth inhibition at 1 mg/mL after 24 hrs by agar-disk diffusion technique; format: functional, organism-based; in short: as §1
[14] = tested on: Pseudomonas aeruginosa; assay: Antibacterial activity against Pseudomonas aeruginosa 165 assessed as growth inhibition at 1 mg/mL after 24 hrs by agar-disk diffusion technique; format: functional, organism-based; in short: as §1
[15] = tested on: Pseudomonas aeruginosa; assay: Antibacterial activity against Pseudomonas aeruginosa ATCC 27853 assessed as growth inhibition at 1 mg/mL after 24 hrs by agar-disk diffusion technique; format: functional, organism-based; in short: as §1
[16] = tested on: Klebsiella pneumoniae; assay: Antibacterial activity against Klebsiella pneumoniae 1756 assessed as growth inhibition at 1 mg/mL after 24 hrs by agar-disk diffusion technique; format: functional, organism-based; in short: as §1
[17] = tested on: Escherichia coli; assay: Antibacterial activity against Escherichia coli 1777 assessed as growth inhibition at 1 mg/mL after 24 hrs by agar-disk diffusion technique; format: functional, organism-based; in short: as §1
[18] = tested on: Proteus mirabilis; assay: Antibacterial activity against Proteus mirabilis 1751 assessed as growth inhibition at 1 mg/mL after 24 hrs by agar-disk diffusion technique; format: functional, organism-based; in short: as §1
[19] = tested on: Morganella morganii; assay: Antibacterial activity against Morganella morganii 2810 assessed as growth inhibition at 1 mg/mL after 24 hrs by agar-disk diffusion technique; format: functional, organism-based; in short: as §1
[20] = tested on: Citrobacter koseri; assay: Antibacterial activity against Citrobacter koseri 1742 assessed as growth inhibition at 1 mg/mL after 24 hrs by agar-disk diffusion technique; format: functional, organism-based; in short: as §1
[21] = tested on: Enterobacter cloacae; assay: Antibacterial activity against Enterobacter cloacae 1845 assessed as growth inhibition at 1 mg/mL after 24 hrs by agar-disk diffusion technique; format: functional, organism-based; in short: as §1
[22] = tested on: Staphylococcus aureus; assay: Antibacterial activity against Staphylococcus aureus assessed as growth inhibition at 1 mg/mL after 24 hrs by agar-disk diffusion technique; format: functional, organism-based; in short: as §1
[23] = tested on: Staphylococcus hominis; assay: Antibacterial activity against Staphylococcus hominis 1813 assessed as growth inhibition at 1 mg/mL after 24 hrs by agar-disk diffusion technique; format: functional, organism-based; in short: as §1
[24] = tested on: Mycobacterium tuberculosis; assay: Antimycobacterial activity against Mycobacterium tuberculosis after 8 days by micro plate Alamar Blue assay; format: functional; conditions: 192 h
In short: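 Clinical M. tuberculosis strain grown in Middlebrook 7H9 broth. Compounds were dissolved in DMSO and serially diluted twofold on the plate, final 25 to 0.012 µg/mL. Plates were sealed and held 8 days at 37 °C. Alamar Blue with 10% Tween 80 (1:1) was then added for another 24 h at 37 °C. MIC was the lowest concentration preventing the blue-to-pink change.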

[25] = tested on: Radical scavenging activity; assay: Antioxidant activity assessed as DPPH radical scavenging activity at 0.1 mg/mL after 30 mins under dark conditions by spectrophotometric analysis relative to control; format: functional
In short: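 Compounds dissolved in methanol at 0.1 mg/mL; 0.2 mL mixed with 1.8 mL of 2 × 10^-4 M DPPH in methanol and kept in the dark 30 min. Absorbance read at 517 nm. The blank was DPPH plus methanol. TAC (%) = (Abs initial − Abs 30 min)/Abs initial × 100.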

[26] = tested on: HCT-8; assay: Decrease in NAT1 gene expression in human HCT8 cells at 50 ug/mL after 24 hrs by RT-PCR analysis; format: ADME, cell-based; conditions: hct-8, 24 h
[27] = tested on: HCT-8; assay: Cell cycle arrest in human HCT8 cells assessed as accumulation at G0/G1 phase at 50 ug/mL after 24 hrs by propidium iodide staining-based flow cytometric analysis (reference value: 46.43%); format: ADME; conditions: hct-8, 24 h
[28] = tested on: HCT-8; assay: Decrease in NAT2 gene expression in human HCT8 cells at 50 ug/mL after 24 hrs by RT-PCR analysis; format: ADME, cell-based; conditions: hct-8, 24 h
[29] = tested on: Acinetobacter baumannii; assay: Antibacterial activity against Acinetobacter baumannii 136 assessed as growth inhibition at 1 mg/mL after 24 hrs by agar-disk diffusion technique; format: functional, organism-based; in short: as §1
[30] = tested on: Pseudomonas putida; assay: Antibacterial activity against Pseudomonas putida 160 assessed as growth inhibition at 1 mg/mL after 24 hrs by agar-disk diffusion technique; format: functional, organism-based; in short: as §1
[31] = tested on: HCT-8; assay: Increase in NAT1 gene expression in human HCT8 cells at 50 ug/mL after 24 hrs by RT-PCR analysis; format: ADME, cell-based; conditions: hct-8, 24 h
[32] = tested on: HCT-8; assay: Increase in NAT2 gene expression in human HCT8 cells at 50 ug/mL after 24 hrs by RT-PCR analysis; format: ADME, cell-based; conditions: hct-8, 24 h

| Compound | Activity [1] | Activity [2] | viability at 24 h, 50 ug/mL [3] | Activity [4] | Activity [5] | Activity [6] | growth inhibition (GI) [7] | growth inhibition (GI) [9] | growth inhibition (GI) [10] | growth inhibition (GI) [13] | growth inhibition (GI) [14] | growth inhibition (GI) [15] | growth inhibition (GI) [16] | growth inhibition (GI) [18] | growth inhibition (GI) [19] | TAC [25] | Activity [27] | Activity [28] | growth inhibition (GI) [29] | growth inhibition (GI) [30] | also measured |
| --- | --- | --- | --- | --- | --- | --- | --- | --- | --- | --- | --- | --- | --- | --- | --- | --- | --- | --- | --- | --- | --- |
| NNC(=O)c1ccncc1 [ISONIAZID] | 15.01% | 38.48% | 71.5% | 1.95% | 8.56% | 17.9% | inactive | Active | inactive | inactive | inactive | inactive | inactive | inactive | inactive | 90% | 44.12% | Toxic | – | – | growth inhibition (GI) [8]: Active; growth inhibition (GI) [11]: inactive; growth inhibition (GI) [12]: inactive; growth inhibition (GI) [17]: inactive; growth inhibition (GI) [20]: inactive; growth inhibition (GI) [21]: Active; growth inhibition (GI) [22]: inactive; growth inhibition (GI) [23]: inactive; MIC [24]: 0.098 µg/mL (≈ 0.715 µM); Activity [26]: Toxic |
| CCOc1ccc(/C=C/C(N)=S)cc1 | 15.41% | 22.57% | 70.1% | 1.56% | 13.6% | 14.8% | inactive | Active | inactive | Active | – | Active | inactive | Active | Active | 37.9% | 61.33% | Toxic | Active | Active | growth inhibition (GI) [8]: Active; growth inhibition (GI) [12]: Active; growth inhibition (GI) [20]: Active; growth inhibition (GI) [21]: Active |
| COc1ccc(/C=C/C(N)(S)NNC(=O)c2ccncc2)cc1 (configuration not stated) | 13.78% | 37.52% | 70.7% | 1.29% | 9.83% | 18.2% | – | Active | – | Active | Active | – | – | inactive | – | 14% | 48.85% | Toxic | Active | Active | growth inhibition (GI) [21]: Active; MIC [24]: 1.56 µg/mL (≈ 4.73 µM); Activity [26]: Toxic |
| CCOc1ccc(/C=C/C(N)(S)NNC(=O)c2ccncc2)cc1 (configuration not stated) | 17.5% | 22.43% | 44.2% | 5.81% | 21.6% | 28.3% | – | Active | – | Active | – | inactive | inactive | – | inactive | 25.7% | 58.14% | – | Active | Active | growth inhibition (GI) [17]: inactive; growth inhibition (GI) [21]: inactive; MIC [24]: 0.781 µg/mL (≈ 2.27 µM); Activity [31]: Toxic; Activity [32]: Toxic |
| Cc1ccc(/C=C/C(N)=S)cc1 | 47.84% | 26.63% | 59.8% | 7.11% | 14.7% | 18.4% | inactive | Active | inactive | Active | inactive | inactive | inactive | inactive | inactive | 25.7% | 24.16% | Toxic | Active | Active | Activity [26]: Toxic |
| COc1ccc(/C=C/C(N)=S)cc1 | 23.56% | 23.26% | 63.8% | 3.09% | 12.9% | 20.3% | inactive | Active | inactive | Active | inactive | inactive | inactive | inactive | inactive | 60% | 54.61% | Toxic | Active | Active | growth inhibition (GI) [17]: Active; Activity [26]: Toxic |
